{"source": "ChEMBL document CHEMBL1143957", "about": "“Inhibitory property of the Piper betel phenolics against photosensitization-induced biological damages” (Bioorg Med Chem, 2008)", "key": {"Liver [1]": {"tested_on": "Liver", "test": "Protection against 30 mins photoirradiation-induced damage in rat liver mitochondria assessed as reduction of lipid hydroperoxide formation at 180 uM", "format": "functional", "design": "scale not given: the % may be the effect or the level left", "outline": "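Lipid hydroperoxide read-out: mitochondrial protein (0.5 mg/mL) plus methylene blue (50 µg/mL) with test agent at 180 µM added before a 30 min photo-irradiation. LOOH was quantified as absorbance at 560 nm. Mean ± SEM, n = 5.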"}, "Liver [2]": {"tested_on": "Liver", "test": "Protection against 30 mins photoirradiation-induced lipid peroxidation damage in rat liver mitochondria assessed as prevention of TBARS formation at 30 uM", "format": "functional", "outline": "(§1)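 Rat liver mitochondria (0.5 mg protein/mL final) with methylene blue (50 µg/mL) and test agent in KH₂PO₄–KOH buffer pH 7.4, held at 37 °C and irradiated 30 min with a 100 W tungsten lamp (32.45 W m⁻²). TBARS were measured after 15 min boiling with TBA/TCA/EDTA/HCl reagent, centrifugation and A532 against a malonaldehyde standard. Unirradiated endogenous TBARS were subtracted. Results are % protection, mean ± SEM, n = 5.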"}, "Liver [3]": {"tested_on": "Liver", "test": "Protection against 30 mins photoirradiation-induced lipid peroxidation damage in rat liver mitochondria assessed as prevention of TBARS formation at 60 uM", "format": "functional", "outline": "as §1"}, "Liver [4]": {"tested_on": "Liver", "test": "Protection against 30 mins photoirradiation-induced lipid peroxidation damage in rat liver mitochondria assessed as prevention of TBARS formation at 180 uM", "format": "functional", "outline": "as §1"}, "Liver [5]": {"tested_on": "Liver", "test": "Protection against 30 mins photoirradiation-induced lipid peroxidation damage in rat liver mitochondria assessed as prevention of TBARS formation at 2 mM", "format": "functional", "outline": "as §1"}, "Liver [6]": {"tested_on": "Liver", "test": "Protection against photoirradiation-induced lipid peroxidation damage in rat liver mitochondria at 10 mM", "format": "functional", "outline": "as §1"}, "Liver [7]": {"tested_on": "Liver", "test": "Protection against photoirradiation-induced lipid peroxidation damage in rat liver mitochondria at 100 mM", "format": "functional", "outline": "as §1"}, "L929 [8]": {"tested_on": "L929", "test": "Prevention of 5 mins photoirradiation-induced damage in mouse L929 cells assessed as survival at 5 uM by MTT assay", "format": "functional", "conditions": "L929, light or radiation study, read-out: Survival"}, "[9]": {"test": "Cytotoxicity against mouse L929 cells assessed as survival at 20 uM after 20 hrs by MTT method relative to control", "format": "cell-based", "conditions": "read-out: Survival"}, "[10]": {"test": "Cytotoxicity against mouse L929 cells assessed as survival at 10 uM after 20 hrs by MTT method relative to control", "format": "cell-based", "conditions": "read-out: Survival"}, "L929 [11]": {"tested_on": "L929", "test": "Prevention of 15 mins photoirradiation-induced damage in mouse L929 cells assessed as survival at 5 uM by MTT assay", "format": "functional", "conditions": "L929, light or radiation study, 0.25 h, read-out: Survival"}, "L929 [12]": {"tested_on": "L929", "test": "Prevention of 15 mins photoirradiation-induced damage in mouse L929 cells assessed as survival at 10 uM by MTT assay", "format": "functional", "conditions": "L929, light or radiation study, 0.25 h, read-out: Survival"}, "[13]": {"test": "Cytotoxicity against mouse L929 cells assessed as survival at 5 uM after 20 hrs by MTT method relative to control", "format": "cell-based", "conditions": "read-out: Survival"}, "L929 [14]": {"tested_on": "L929", "test": "Prevention of 10 mins photoirradiation-induced damage in mouse L929 cells assessed as survival at 10 uM by MTT assay", "format": "functional", "conditions": "L929, light or radiation study, read-out: Survival"}, "L929 [15]": {"tested_on": "L929", "test": "Prevention of 10 mins photoirradiation-induced damage in mouse L929 cells assessed as survival at 5 uM by MTT assay", "format": "functional", "conditions": "L929, light or radiation study, read-out: Survival"}, "L929 [16]": {"tested_on": "L929", "test": "Prevention of 5 mins photoirradiation-induced damage in mouse L929 cells assessed as survival at 10 uM by MTT assay", "format": "functional", "conditions": "L929, light or radiation study, read-out: Survival"}, "L929 [17]": {"tested_on": "L929", "test": "Prevention of 15 mins photoirradiation-induced damage in mouse L929 cells assessed as survival at 9 uM by MTT assay", "format": "functional", "conditions": "L929, light or radiation study, 0.25 h, read-out: Activity", "outline": "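L929 mouse fibroblasts (RPMI 1640, 10% heat-inactivated FCS, 37 °C, 5% CO₂) were seeded at 2 × 10⁴ cells/well, preincubated with test agent in serum-free RPMI for 2 h, then given methylene blue (9 or 18 µM) in PBS for 2 h. Cells were washed and exposed to a 100 W tungsten lamp at room temperature for 0–15 min, then grown in 10% FCS RPMI for 72 h. Viability was measured by MTT (0.5 mg/mL, 4 h), SDS lysis and A550; n = 5.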"}, "L929 [18]": {"tested_on": "L929", "test": "Prevention of 10 mins photoirradiation-induced damage in mouse L929 cells assessed as survival at 18 uM by MTT assay", "format": "functional", "conditions": "L929, light or radiation study, read-out: Survival"}, "[19]": {"test": "Cytotoxicity against mouse L929 cells assessed as survival at 9 uM after 20 hrs by MTT method relative to control", "format": "cell-based", "conditions": "read-out: Survival"}, "[20]": {"test": "Cytotoxicity against mouse L929 cells assessed as survival at 18 uM after 20 hrs by MTT method relative to control", "format": "cell-based", "conditions": "read-out: Survival"}, "L929 [21]": {"tested_on": "L929", "test": "Prevention of 5 mins photoirradiation-induced damage in mouse L929 cells assessed as survival at 18 uM by MTT assay", "format": "functional", "conditions": "L929, light or radiation study, read-out: Survival"}, "L929 [22]": {"tested_on": "L929", "test": "Prevention of 15 mins photoirradiation-induced damage in mouse L929 cells assessed as survival at 18 uM by MTT assay", "format": "functional", "conditions": "L929, light or radiation study, 0.25 h, read-out: Survival"}}}
{"smiles": "C=CCc1ccc(OC)c(O)c1", "values": [{"measurement": "Activity", "setting": "Liver [1]", "value": 61.5, "unit": "%"}, {"measurement": "Activity", "setting": "Liver [2]", "value": 22, "unit": "%"}, {"measurement": "Activity", "setting": "Liver [3]", "value": 40, "unit": "%"}, {"measurement": "Activity", "setting": "Liver [4]", "value": 72, "unit": "%"}]}
{"smiles": "COc1cc(C=O)ccc1O", "values": [{"measurement": "Activity", "setting": "Liver [5]", "value": 34, "unit": "%"}]}
{"smiles": "N[C@@H](CCC(=O)N[C@@H](CS)C(=O)NCC(=O)O)C(=O)O", "values": [{"measurement": "Activity", "setting": "Liver [6]", "value": 35.6, "unit": "%"}]}
{"smiles": "O=C1O[C@H]([C@@H](O)CO)C(O)=C1O", "values": [{"measurement": "Activity", "setting": "Liver [6]", "value": 25.7, "unit": "%"}]}
{"smiles": "OC[C@@H](O)[C@@H](O)[C@H](O)[C@H](O)CO", "values": [{"measurement": "Activity", "setting": "Liver [7]", "value": 20.1, "unit": "%"}]}
{"smiles": "C=CCc1ccc(O)c(O)c1", "note": "[HYDROXYCHAVICOL]", "values": [{"measurement": "Activity", "setting": "Liver [1]", "value": 87, "unit": "%"}, {"measurement": "Activity", "setting": "Liver [2]", "value": 32, "unit": "%"}, {"measurement": "viability at 5 µM", "setting": "L929 [8]", "value": 89.1, "unit": "%"}, {"measurement": "viability at 20 h, 20 µM", "setting": "[9]", "value": 75.7, "unit": "%"}, {"measurement": "viability at 20 h, 10 µM", "setting": "[10]", "value": 96.5, "unit": "%"}, {"measurement": "viability at 5 µM", "setting": "L929 [11]", "value": 85.4, "unit": "%"}, {"measurement": "viability at 10 µM", "setting": "L929 [12]", "value": 82.9, "unit": "%"}, {"measurement": "viability at 20 h, 5 µM", "setting": "[13]", "value": 96.2, "unit": "%"}, {"measurement": "viability at 10 µM", "setting": "L929 [14]", "value": 92.2, "unit": "%"}, {"measurement": "Activity", "setting": "Liver [3]", "value": 48, "unit": "%"}, {"measurement": "viability at 5 µM", "setting": "L929 [15]", "value": 88.3, "unit": "%"}, {"measurement": "viability at 10 µM", "setting": "L929 [16]", "value": 94.2, "unit": "%"}, {"measurement": "Activity", "setting": "Liver [4]", "value": 86, "unit": "%"}, {"measurement": "viability at 9 µM", "setting": "L929 [17]", "value": 6, "unit": "%"}]}
{"smiles": "CN(C)c1ccc2nc3ccc(N(C)C)cc3[s+]c2c1", "note": "[METHYLENE BLUE ANHYDROUS]", "values": [{"measurement": "viability at 18 µM", "setting": "L929 [18]", "value": 64.4, "unit": "%"}, {"measurement": "viability at 20 h, 9 µM", "setting": "[19]", "value": 102, "unit": "%"}, {"measurement": "viability at 20 h, 18 µM", "setting": "[20]", "value": 95.3, "unit": "%"}, {"measurement": "viability at 18 µM", "setting": "L929 [21]", "value": 67.6, "unit": "%"}, {"measurement": "viability at 9 µM", "setting": "L929 [17]", "value": 14, "unit": "%"}, {"measurement": "viability at 18 µM", "setting": "L929 [22]", "value": 48.9, "unit": "%"}]}
